HTRA1 inhibitor: HTRA1 serine protease inhibitors, primary screen, biochemical, fluorescence polarization, HTS; Q92743; recombinant HTRA1, FP-rhodamine activity-based probe; inhibition, % at 5.96 µM; 340,000 tested, 0.5% active; AID 504803, 2011; in the data active means inhibition above about 36%;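 further: 0% = enzyme with DMSO and 100% = wells lacking enzyme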
PME-1 primary: PME-1 inhibitors via competitive probe labeling, primary screen, biochemical, fluorescence polarization, FP-Rh probe, HTS. inhibition, % at 5.9 µM. 320,000 tested, 0.53% active. Protein phosphatase methylesterase 1 (Homo sapiens), Q9Y570. recombinant PME-1;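 active means inhibition above the campaign mean of all compounds plus 3 SD, cut at about 26% in these data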;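 further: competitive labeling of PME-1 active site by serine hydrolase directed probe; 0% = PME-1 with DMSO and 100% = wells lacking PME-1 enzyme; inhibitors block probe labeling so polarization falls and inhibition rises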
Fam108B inh: mouse Fam108B serine hydrolase inhibitors, primary screen, counter-screen for RBBP9 inhibitor project, biochemical, fluorescence polarization. recombinant Fam108B, FP-Rh probe fluorescence polarization. inhibition, % at 9.51 µM. 300,000 tested, 0.33% active;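 active means inhibition above the screen mean inhibition plus 3 SD, computed separately per campaign, cut at about 18% in these data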;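 further: inhibitors lower polarization as less probe binds the enzyme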
SIAE primary: human SIAE inhibitors, primary screen, biochemical, fluorescence polarization, FP-Rh probe, 1536-well HTS; 370,000 tested, 0.69% active; AID 1053197, 2014; inhibition, % at 9.66 µM; SIAE FP-Rh probe binding;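 active means inhibition above a cutoff: mean of compounds within the control limits plus 3 SD of those, cut at about 17% in these data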;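 further: 0% = plate median of compound wells and 100% = probe without SIAE protein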
TCR CD3 inh: inhibitors of human TCR-CD3 interaction, primary screen, biochemical, fluorescence, TAMRA-labeled TCR probe; 360,000 tested, 0.37% active; T-cell receptor (TCR); inhibition, % at 9.4 µM; in the data active means inhibition above about 19%;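 further: recombinant mutant TCR 2C K166C tagged with TAMRA read by polarization; 0% = receptor in buffer alone and 100% = receptor with positive control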
mABHD4 FP: ABHD4 inhibitors, primary screen, biochemical, fluorescence polarization, mouse | inhibition, % at 8.92 µM | 370,000 tested, 0.54% active | (Lyso)-N-acylphosphatidylethanolamine lipase (Mus musculus), Q8VD66 | purified mABHD4, FP-Rh probe fluorescence polarization;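 active means inhibition exceeding the mean over every tested compound plus 3 SD, cut at about 30% in these data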;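 further: 0% = plate median of compound wells and 100% = S159A mutant with DMSO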
Target sequence (Q8VD66 whole entry, looked up): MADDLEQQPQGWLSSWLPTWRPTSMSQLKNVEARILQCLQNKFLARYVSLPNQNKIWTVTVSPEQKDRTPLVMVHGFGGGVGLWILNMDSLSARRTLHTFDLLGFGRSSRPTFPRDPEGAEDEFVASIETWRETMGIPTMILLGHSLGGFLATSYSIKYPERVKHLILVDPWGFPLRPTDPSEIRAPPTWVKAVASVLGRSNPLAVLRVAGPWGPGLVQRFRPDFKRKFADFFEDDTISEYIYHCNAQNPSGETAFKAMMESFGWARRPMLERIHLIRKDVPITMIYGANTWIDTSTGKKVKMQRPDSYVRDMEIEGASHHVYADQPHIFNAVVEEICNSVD
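Test system: mouse ABHD4 enzyme, wild type. Reagent: FP-Rh fluorescent activity-based probe, added after compound pre-incubation. Timing: pre-incubation 45 min, probe exposure 60 min, at 25 °C. Technique: FP readout, ex 525 nm / em 598 nm. Benchmarks: high control S159A mutant with DMSO, low control median of compound wells.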
ABHD4 confirm: ABHD4 inhibitors, retest, confirmation, biochemical, fluorescence polarization, mouse; shares compounds with mABHD4 FP; purified mABHD4, FP-Rh probe fluorescence polarization; inhibition, % at 8.92 µM; 1,800 tested, 55% active; AID 720658, 2013;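 active means mean inhibition across replicates above the hit cutoff set in the primary screen, cut at about 30% in these data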;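 further: 0% = wild-type ABHD4 with DMSO and 100% = catalytically dead S159A mutant with DMSO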
* marks the source's active call; other numbers are inactive results; / = no result shown. Hits are enriched below; roughly 1.8% of the tested compounds scored in any of these assays.

SMILES	HTRA1 inhibitor	PME-1 primary	Fam108B inh	SIAE primary	TCR CD3 inh	mABHD4 FP	ABHD4 confirm
COC(=O)[C@]12C[C@H](CC(=O)NCc3ccc(C)o3)C(=O)N(Cc3cccc4ccccc34)C1=C[C@H](C(C)(C)C)O[C@@H]2C	/	/	/	-8	/	-12	/
O=C(/C=C/Nc1ccc(Nc2ccccc2)cc1)c1cccs1	33	/	/	11	-1	34*	-2
COc1ccc(S(=O)(=O)N(C(=O)C(C)C)c2ccc3oc(=O)sc3c2)cc1	21	2	5	-41	-9	-27	/
O=C(OCC#CCSc1nnc(-c2cccc3ccccc23)o1)c1ccsc1	/	/	/	3	/	-18	/
C=CCN1C(C(=O)OC)CN(Cc2cn(Cc3ccc(F)cc3)nn2)CCS1(=O)=O (configuration not stated)	/	/	/	0	/	2	/
Cc1ccc2c3c(cccc13)-c1ccccc1C2=O	-25	-3	-6	-6	9	-2	/
CCCCCc1ccc(OCCCC[n+]2ccc(C)cc2)c(CCCCC)c1	24	0	2	7	7	30*	36*
COc1ccccc1N1CCN(N=Cc2ccccc2Br)CC1	/	/	/	2	/	0	/
CCCCCN=C(N)N/N=C/c1c[nH]c2ccc(OC)cc12	12	9	2	-4	-4	41*	54*
O=C1NCN(c2ccccc2)C12CCN(CCCC(c1ccc(F)cc1)c1ccc(F)cc1)CC2	-10	-7	8	3	-9	32*	37*
COc1cc(/C=C2\C(=O)NN(c3ccccc3)C2=O)ccc1OCC(N)=O	/	-3	0	7	5	6	/
O=C(Nc1ccc(Cl)c(Cl)c1)c1ccc(Cl)c(Cl)c1	-62	-81	-12	-18	-1	-81	/
OC(CCN1CC2CCC(CC2)C1)(Cc1ccccc1)c1ccco1 (configuration not stated)	3	/	/	14	3	37*	18
CC(C)(C)/C(O)=C/c1nc2cc(Cl)ccc2oc1=O	18	-3	-1	-1	-5	32*	3
CC(C)CCN(C)C1CCN(C(=O)Nc2ccc3c(c2)OCO3)CC1	/	/	/	-1	/	3	/
O=C(N/N=C\c1ccc(O)c([N+](=O)[O-])c1)C1COc2ccccc2O1 (configuration not stated)	5	-5	1	12	-2	2	/
O=C(NNc1nc2cc3c(cc2s1)OCCO3)c1ccc(F)cc1	15	7	3	0	-1	13	/
Cc1csc(N=Cc2ccc([N+](=O)[O-])o2)n1	32	/	/	16	9	30*	14
O=C(Nc1ccc(-c2csc(Nc3ccccc3)n2)cc1)c1cccc(C(F)(F)F)c1	4	8	4	5	8	2	/
COc1cccc(/C=N/Nc2nccnc2Cl)c1O	1	/	/	-1	1	30*	41*
CCOC(=O)Cc1csc(N/N=C/c2cccc([N+](=O)[O-])c2)n1	6	4	1	12	-4	5	/
COc1ccc(S(=O)(=O)N(C(=O)c2ccco2)c2cc3sc(=O)oc3c3ccccc23)cc1	22	12	7	-53	3	54*	31*
COCc1cc(N2CCN(C(=O)OC(C)(C)C)C[C@@H]2C)ccc1N1CC[C@@H](O)C1	/	/	/	15	12	32*	25
COc1ccccc1CNc1nc(NCc2ccc(C(C)C)cc2)c2sccc2n1	/	/	/	10	3	36*	34*

Assay outcomes as filed in PubChem.
